Reference: ChEMBL document CHEMBL3785019, “Dihydropyrazole derivatives as telomerase inhibitors: Structure-based design, synthesis, SAR and anticancer evaluation in vitro and in vivo” (Eur J Med Chem, 2016)
Active and inactive are the calls of the source. The rule behind the calls is not given here.

Legend:
Rattus norvegicus = experiment: Antitumor activity against DEN induced Sprague-Dawley rat hepatic tumor assessed as improvement of pathological changes at 50 mg/kg, po qd for 10 consecutive weeks by HE-staining based microscopic analysis; type: functional, organism-based
In short: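 Male SD rats (120~160 g) gavaged with DEN 8 mg/kg once daily, 6 days/week; DEN continued to week 16. From week 10, compound given orally at 50 mg·kg-1 once daily for 10 consecutive weeks; n = 12 per group. Similar parts of left liver lobe fixed in 4% polyformaldehyde, paraffin-embedded, sectioned, HE stained; histopathology viewed at ×200.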

[1] = Antitumor activity against mouse EAC cells xenografted in Kunming mouse assessed as survival time at 60 mg/kg/day, QD administered via oral gavage for 10 consecutive days days (reference value: 16.6 +/- 2.02days); type: functional, Ehrlich
In short: (§1)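 EAC cells were grown in RPMI-1640 with 10% heat-inactivated FBS and were kept as ascites by passaging 0.2 mL (2 × 10^6 cells) between mice. Kunming mice weighing 20 ± 2 g were used. Survival was followed by mortality. Mean survival time is the sum of each mouse's survival days divided by the number of mice. %ILS is the […].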

HepG2 [2] = experiment: Antitumor activity against human HepG2 cells xenografted in Kunming mouse assessed as tumor weight at 60 mg/kg/day, QD administered via oral gavage for 10 consecutive days (reference value: 1.93 +/- 0.20g)
[3] = target: T1, Telomerase reverse transcriptase (Homo sapiens, UniProt O14746); experiment: Inhibition of telomerase in human MGC-803 cells after 24 hrs by TRAP-PCR-ELISA assay; type: cell-based
In short: (§2)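 Cells lysed in RIPA on ice for 30 min; extract incubated with TRAP mix at 25 °C for 30 min, then 35 PCR cycles. Products hybridized to DIG probe, captured on streptavidin, detected with peroxidase anti-DIG at 490 nm; mean±SD.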

CCRF S-180 [4] = experiment: Antitumor activity against mouse S180 cells xenografted in Kunming mouse assessed as inhibition of tumor growth at 60 mg/kg/day, QD administered via oral gavage for 10 consecutive days; type: functional; conditions: CCRF S-180, po, read-out: TGI
In short: (§3)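 Kunming mice (20 ± 2 g) inoculated subcutaneously in right front armpit with seven-day-old ascites (0.2 ml, 2 × 10^6 cells). 24 h later randomized, 10 per group; oral gavage 60 mg/kg/day or normal saline (10 mL/kg) once daily for ten days. Sacrificed day 11; tumors and mice weighed. Inhibition rate = (Wcontrol − Wtreated)/Wcontrol × 100%.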

HepG2 [5] = experiment: Cytotoxicity against human HepG2 cells after 48 hrs by MTT assay; type: functional, cell-based
In short: (§4)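 Tumor cells in log phase in RPMI 1640 + 10% FBS, seeded at 3×10^4 cells mL-1 and incubated 24 h (37 °C, 5% CO2). Test samples added at pre-set concentrations (6 wells each), doxorubicin as reference; 48 h exposure. MTT (2.5 mg·mL-1 in PBS) added for 4 h, formazan dissolved in DMSO, A570 read.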

[6] = Cytotoxicity against human MGC803 cells after 48 hrs by MTT assay; type: functional, cell-based, MGC-803; in short: as §4
Mus musculus [7] = experiment: Toxicity in mouse S180 cells xenografted Kunming mouse assessed as body weight at 60 mg/kg/day, QD administered via oral gavage for 10 consecutive days measured on day 11 (reference value: 23.84 +/- 2.11g); type: organism-based, CCRF S-180; conditions: in vivo; in short: as §3
Mus musculus [8] = experiment: Toxicity in Kunming mouse xenografted with mouse EAC cells assessed as body weight at 60 mg/kg/day, QD administered via oral gavage for 10 consecutive days measured on day 11 (reference value: 19.52 +/- 1.17g); type: organism-based, Ehrlich; conditions: in vivo
HepG2 [9] = experiment: Antitumor activity against human HepG2 cells xenografted in Kunming mouse assessed as inhibition of tumor growth at 60 mg/kg/day, QD administered via oral gavage for 10 consecutive days; type: functional; conditions: read-out: TGI; in short: as §3
[10] = Cytotoxicity against human L02 cells after 48 hrs by MTT assay; type: cell-based; conditions: L02, 48 h
In short: (§5)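 Human normal gastric mucosa GES-1 and liver L-02 cells; MTT assay; IC50 expressed in mM as mean of triplicate experiments.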

[11] = Cytotoxicity against human PC3 cells after 48 hrs by MTT assay; type: functional, cell-based, PC-3; in short: as §4
CCRF S-180 [12] = experiment: Antitumor activity against mouse S180 cells xenografted in Kunming mouse assessed as tumor weight at 60 mg/kg/day, QD administered via oral gavage for 10 consecutive days (reference value: 1.98 +/- 0.22g); type: functional; in short: as §3
Bcap37 = experiment: Cytotoxicity against human Bcap37 cells after 48 hrs by MTT assay; type: functional, cell-based; in short: as §4
Mus musculus [13] = experiment: Toxicity in human HepG2 cells xenografted Kunming mouse assessed as body weight at 60 mg/kg/day, QD administered via oral gavage for 10 consecutive days measured on day 11 (reference value: 25 +/- 1.65g); type: organism-based; conditions: in vivo; in short: as §3
[14] = Cytotoxicity against human GES-1 cells after 48 hrs by MTT assay; type: cell-based; conditions: GES1, 48 h; in short: as §5
[15] = Antitumor activity against mouse EAC cells xenografted in Kunming mouse assessed as prolongation of survival time at 60 mg/kg/day, QD administered via oral gavage for 10 consecutive days days relative to untreated control; type: functional; conditions: Ehrlich; in short: as §1
[16] = target: T1, Telomerase reverse transcriptase; experiment: Inhibition of telomerase in human MGC-803 cells upto 60 uM after 24 hrs by TRAP-PCR-ELISA assay; type: cell-based; in short: as §2
[17] = Homo sapiens, HepG2, 48 h, read-out: IC50
[18] = Homo sapiens, MGC-803, 48 h, read-out: IC50
[19] = Homo sapiens, PC-3, 48 h, read-out: IC50
[20] = Homo sapiens, Bcap37, 48 h, read-out: IC50

T1 sequence (O14746 whole entry): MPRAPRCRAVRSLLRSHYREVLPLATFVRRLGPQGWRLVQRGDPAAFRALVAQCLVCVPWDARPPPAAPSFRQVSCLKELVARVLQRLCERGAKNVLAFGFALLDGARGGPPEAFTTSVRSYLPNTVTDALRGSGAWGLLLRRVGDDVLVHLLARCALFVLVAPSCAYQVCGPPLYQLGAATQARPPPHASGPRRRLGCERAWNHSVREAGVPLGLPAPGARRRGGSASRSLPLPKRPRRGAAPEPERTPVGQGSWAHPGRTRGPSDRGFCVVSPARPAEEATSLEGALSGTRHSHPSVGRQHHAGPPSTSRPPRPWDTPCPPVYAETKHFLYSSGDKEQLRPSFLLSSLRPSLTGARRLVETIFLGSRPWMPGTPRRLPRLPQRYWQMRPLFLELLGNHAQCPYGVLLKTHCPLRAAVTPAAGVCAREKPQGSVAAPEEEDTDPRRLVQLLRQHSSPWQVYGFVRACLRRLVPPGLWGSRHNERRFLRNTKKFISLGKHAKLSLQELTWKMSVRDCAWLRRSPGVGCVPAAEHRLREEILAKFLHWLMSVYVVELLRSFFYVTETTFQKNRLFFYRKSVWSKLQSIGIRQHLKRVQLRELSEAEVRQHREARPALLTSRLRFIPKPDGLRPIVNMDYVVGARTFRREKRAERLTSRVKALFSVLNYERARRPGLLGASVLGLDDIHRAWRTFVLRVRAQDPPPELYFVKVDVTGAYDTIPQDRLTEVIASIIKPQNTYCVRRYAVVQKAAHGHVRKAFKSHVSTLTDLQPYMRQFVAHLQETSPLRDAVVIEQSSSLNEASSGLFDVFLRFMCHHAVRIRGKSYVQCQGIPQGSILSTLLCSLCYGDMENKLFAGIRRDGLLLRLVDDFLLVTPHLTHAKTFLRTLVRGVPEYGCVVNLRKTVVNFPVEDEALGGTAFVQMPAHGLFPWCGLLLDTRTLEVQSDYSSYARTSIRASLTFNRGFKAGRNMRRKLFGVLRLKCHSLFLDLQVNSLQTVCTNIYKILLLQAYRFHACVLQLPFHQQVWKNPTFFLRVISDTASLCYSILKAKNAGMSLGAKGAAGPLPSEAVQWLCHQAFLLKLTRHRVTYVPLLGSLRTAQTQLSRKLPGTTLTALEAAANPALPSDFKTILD

Row | IC50 [3] [nM] | inhibition [16] | Compound | IC50 (HepG2 [5]; [17]) [nM] | IC50 [6, 18] [µM] | IC50 [10] [mM] | IC50 [11, 19] [µM] | IC50 (Bcap37; [20]) [µM] | IC50 [14] [mM] | also measured
1 | 1270 | – | CC(=O)Oc1ccccc1C1CC(C)=NN1C(=O)CCl (centres undefined) | 2520 | 3.01 | 2.53 | 3.58 | 6.81 | 1.84 | –
2 | – | inactive | CCN(CC)CC(=O)N1N=C(C)CC1c1ccccc1OC(C)=O (centres undefined) | 33200 | 29.5 | – | 51.2 | 44.2 | – | –
3 | – | inactive | CC1=NN(S(=O)(=O)c2ccc(C)cc2)C(c2cc(Br)cc(Br)c2O)C1 (centres undefined) | – | – | – | 51.2 | – | – | IC50 (HepG2 [5]; hepg2): Not Active; IC50 ([6]; mgc-803): Not Active; IC50 (Bcap37; bcap37): Not Active

More lines, now with the values behind:

Row | Compound | IC50 [3] [nM] | inhibition [16] | IC50 (HepG2 [5]; [17]) [nM] | IC50 [6, 18] [µM] | IC50 [10] [mM] | IC50 [11, 19] [µM] | IC50 (Bcap37; [20]) [µM] | IC50 [14] [mM] | also measured
4 | CCCCN(CCCC)CC(=O)N1N=C(c2cc3ccccc3oc2=O)CC1c1ccccc1 (centres undefined) | 980 | – | 2450 | 2.96 | 1.62 | 4.87 | 3.37 | 1.64 | Activity (Rattus norvegicus): Active; Survival [1]: 23.89 days; Activity (HepG2 [2]): 1.04 g; inhibition in vivo at 60 mg/kg/day (CCRF S-180 [4]): 48.9%; Activity (Mus musculus [7]): 24.64 g; Activity (Mus musculus [8]): 19.6 g; inhibition in vivo at 60 mg/kg/day (HepG2 [9]): 46.1%; Activity (CCRF S-180 [12]): 1.01 g; Activity (Mus musculus [13]): 27.11 g; survival at 60 mg/kg/day [15]: 43.9%
5 | CC(=O)Oc1ccccc1C1CC(C)=NN1C(=O)CN1CCC(O)CC1 (centres undefined) | 5690 | – | 12300 | 3.51 | 2.23 | 25.6 | 9.8 | 2.51 | –
6 | O=C(CN1CCC(O)CC1)N1N=C(c2cc3ccccc3oc2=O)CC1c1ccccc1 (centres undefined) | – | inactive | – | – | – | – | – | – | IC50 (HepG2 [5]; hepg2): Not Active; IC50 ([6]; mgc-803): Not Active; IC50 ([11]; pc-3): Not Active; IC50 (Bcap37; bcap37): Not Active
7 | O=C(CCl)N1N=C(c2cc3ccccc3oc2=O)CC1c1ccccc1 (centres undefined) | 2270 | – | 2980 | 2.02 | 1.28 | 2.98 | 26.7 | 2.11 | –
8 | CC1=NN(C(=O)CN2CCCCC2)C(c2ccccc2O)C1 (centres undefined) | 4630 | – | 3020 | 4.31 | 1.8 | 5.89 | 33.1 | 1.29 | Survival [1]: 23.41 days; Activity (HepG2 [2]): 1.17 g; inhibition in vivo at 60 mg/kg/day (CCRF S-180 [4]): 44.4%; Activity (Mus musculus [7]): 24.89 g; Activity (Mus musculus [8]): 19.3 g; inhibition in vivo at 60 mg/kg/day (HepG2 [9]): 39.4%; Activity (CCRF S-180 [12]): 1.1 g; Activity (Mus musculus [13]): 26 g; survival at 60 mg/kg/day [15]: 41%
